Test results reported in ChEMBL document CHEMBL1142695, “Discovery of functionally selective 7,8,9,10-tetrahydro-7,10-ethano-1,2,4-triazolo[3,4-a]phthalazines as GABA A receptor agonists at the alpha3 subunit” (J Med Chem, 2005).

What was measured:
Type in all cases: cell-based
[1] = molecular target: T1, GABA-A receptor; alpha-2/beta-3/gamma-2 (Homo sapiens, UniProt P18507+P28472+P47869); assay: Inhibition of [3H]Ro-151788 binding to recombinant human gamma-aminobutyric acid A receptor alpha-2-beta-3-gamma-2 subtype expressed in L (tk-) cells
T1 sequence (P18507 whole entry): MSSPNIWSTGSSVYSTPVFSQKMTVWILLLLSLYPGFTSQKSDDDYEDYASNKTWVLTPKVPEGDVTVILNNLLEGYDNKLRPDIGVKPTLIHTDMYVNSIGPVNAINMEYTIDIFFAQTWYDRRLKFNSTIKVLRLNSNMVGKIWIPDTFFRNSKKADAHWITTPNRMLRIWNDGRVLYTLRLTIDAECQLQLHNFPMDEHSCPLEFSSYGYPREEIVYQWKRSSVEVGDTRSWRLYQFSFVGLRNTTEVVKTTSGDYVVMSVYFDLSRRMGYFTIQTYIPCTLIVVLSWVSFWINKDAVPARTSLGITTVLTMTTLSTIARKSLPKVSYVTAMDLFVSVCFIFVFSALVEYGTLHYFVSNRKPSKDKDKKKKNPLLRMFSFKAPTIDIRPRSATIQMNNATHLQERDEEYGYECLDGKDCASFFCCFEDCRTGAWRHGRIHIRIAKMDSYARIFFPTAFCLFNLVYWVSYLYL
T1 sequence (P28472 whole entry): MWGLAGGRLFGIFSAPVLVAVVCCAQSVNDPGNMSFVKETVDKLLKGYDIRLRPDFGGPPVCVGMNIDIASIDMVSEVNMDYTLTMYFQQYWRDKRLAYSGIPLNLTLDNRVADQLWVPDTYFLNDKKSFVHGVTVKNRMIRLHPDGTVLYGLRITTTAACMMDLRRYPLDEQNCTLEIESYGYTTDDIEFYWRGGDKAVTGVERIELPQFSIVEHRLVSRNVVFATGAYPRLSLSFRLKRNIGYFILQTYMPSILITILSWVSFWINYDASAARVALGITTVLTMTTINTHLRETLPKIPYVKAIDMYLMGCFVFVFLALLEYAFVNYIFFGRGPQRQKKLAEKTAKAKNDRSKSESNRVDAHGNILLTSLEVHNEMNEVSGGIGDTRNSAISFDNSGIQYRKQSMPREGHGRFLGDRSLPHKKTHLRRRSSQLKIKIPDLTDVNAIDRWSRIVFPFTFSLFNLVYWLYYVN
T1 sequence (P47869 whole entry): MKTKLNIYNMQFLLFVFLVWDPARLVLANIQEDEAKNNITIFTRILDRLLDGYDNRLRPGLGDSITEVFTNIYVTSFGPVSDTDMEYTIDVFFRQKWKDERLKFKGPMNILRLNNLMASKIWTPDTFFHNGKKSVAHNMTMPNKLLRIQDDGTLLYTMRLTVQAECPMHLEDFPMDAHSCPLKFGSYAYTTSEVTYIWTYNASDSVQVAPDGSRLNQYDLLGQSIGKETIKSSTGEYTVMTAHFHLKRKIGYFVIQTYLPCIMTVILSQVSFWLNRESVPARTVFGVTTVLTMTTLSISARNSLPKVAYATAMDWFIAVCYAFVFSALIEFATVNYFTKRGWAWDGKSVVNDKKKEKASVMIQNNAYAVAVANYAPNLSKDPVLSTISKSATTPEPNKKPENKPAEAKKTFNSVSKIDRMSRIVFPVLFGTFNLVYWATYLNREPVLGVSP

[2] = molecular target: GABA-A receptor; alpha-1/beta-3/gamma-2 (Homo sapiens) (UniProt P14867+P18507+P28472); assay: Efficacy was measured as modulation of the current in response to GABA at hGABA alpha-1-beta-3-gamma-2 receptor expressed in Xenopus oocytes; conditions: Oocyte
How it was run: (§1)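 Two-electrode voltage clamp on Xenopus oocytes expressing each receptor combination. […] Value is percent increase or decrease of the EC20 GABA current.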

[3] = molecular target: T2, GABA-A receptor; alpha-3/beta-3/gamma-2 (Homo sapiens, UniProt P18507+P28472+P34903); assay: Inhibition of [3H]Ro-151788 binding to recombinant human gamma-aminobutyric-acid A receptor alpha-3-beta-3-gamma-2 subtype expressed in L (tk-) cells
T2 sequence (P18507 whole entry): T1 sequence (P18507 whole entry)
T2 sequence (P28472 whole entry): T1 sequence (P28472 whole entry)
T2 sequence (P34903 whole entry): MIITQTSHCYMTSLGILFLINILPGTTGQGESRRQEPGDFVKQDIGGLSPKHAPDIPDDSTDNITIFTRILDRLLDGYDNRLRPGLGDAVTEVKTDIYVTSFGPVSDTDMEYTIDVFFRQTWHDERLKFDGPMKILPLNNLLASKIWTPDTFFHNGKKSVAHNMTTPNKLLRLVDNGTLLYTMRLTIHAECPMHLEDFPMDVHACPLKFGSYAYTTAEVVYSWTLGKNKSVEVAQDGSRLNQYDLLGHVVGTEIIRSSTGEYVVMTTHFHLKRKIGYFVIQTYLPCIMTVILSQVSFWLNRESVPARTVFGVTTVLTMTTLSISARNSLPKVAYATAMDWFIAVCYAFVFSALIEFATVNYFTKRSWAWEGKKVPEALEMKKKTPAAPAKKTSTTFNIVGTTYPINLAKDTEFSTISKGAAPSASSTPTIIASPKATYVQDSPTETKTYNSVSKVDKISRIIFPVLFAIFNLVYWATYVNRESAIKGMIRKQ

[4] = molecular target: T3, GABA-A receptor; alpha-1/beta-3/gamma-2 (Homo sapiens, UniProt P14867+P18507+P28472); assay: Inhibition of [3H]Ro-151788 binding to recombinant human gamma-aminobutyric-acid A receptor alpha-1-beta-3-gamma-2 subtype expressed in L (tk-) cells
T3 sequence (P14867 whole entry): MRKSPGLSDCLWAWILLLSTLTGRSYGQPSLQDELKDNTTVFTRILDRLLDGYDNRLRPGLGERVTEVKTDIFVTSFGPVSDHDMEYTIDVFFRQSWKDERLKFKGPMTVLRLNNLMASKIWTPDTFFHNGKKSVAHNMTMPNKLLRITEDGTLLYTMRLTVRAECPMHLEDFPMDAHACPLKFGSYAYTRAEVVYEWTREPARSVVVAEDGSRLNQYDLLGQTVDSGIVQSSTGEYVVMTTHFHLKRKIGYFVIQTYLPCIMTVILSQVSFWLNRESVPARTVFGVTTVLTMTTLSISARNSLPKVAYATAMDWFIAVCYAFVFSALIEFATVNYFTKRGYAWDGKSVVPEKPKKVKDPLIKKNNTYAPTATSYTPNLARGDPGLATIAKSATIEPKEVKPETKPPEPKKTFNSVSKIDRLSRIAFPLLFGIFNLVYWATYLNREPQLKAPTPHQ
T3 sequence (P18507 whole entry): T1 sequence (P18507 whole entry)
T3 sequence (P28472 whole entry): T1 sequence (P28472 whole entry)

[5] = molecular target: GABA-A receptor; alpha-3/beta-3/gamma-2 (Homo sapiens) (UniProt P18507+P28472+P34903); assay: Efficacy was measured as modulation of the current in response to GABA at hGABA alpha-3-beta-3-gamma-2 receptor expressed in Xenopus oocytes; conditions: Oocyte; how it was run: as §1
[6] = molecular target: GABA-A receptor; alpha-2/beta-3/gamma-2 (Homo sapiens) (UniProt P18507+P28472+P47869); assay: Efficacy was measured as modulation of the current in response to GABA at hGABA alpha-2-beta-3-gamma-2 receptor expressed in Xenopus oocytes; conditions: Oocyte; how it was run: as §1
[7] = molecular target: T4, GABA-A receptor; alpha-5/beta-3/gamma-2 (Homo sapiens, UniProt P18507+P28472+P31644); assay: Inhibition of [3H]Ro-151788 binding to recombinant human gamma-aminobutyric-acid A receptor alpha-5-beta-3-gamma-2 subtype expressed in L (tk-) cells
T4 sequence (P18507 whole entry): T1 sequence (P18507 whole entry)
T4 sequence (P28472 whole entry): T1 sequence (P28472 whole entry)
T4 sequence (P31644 whole entry): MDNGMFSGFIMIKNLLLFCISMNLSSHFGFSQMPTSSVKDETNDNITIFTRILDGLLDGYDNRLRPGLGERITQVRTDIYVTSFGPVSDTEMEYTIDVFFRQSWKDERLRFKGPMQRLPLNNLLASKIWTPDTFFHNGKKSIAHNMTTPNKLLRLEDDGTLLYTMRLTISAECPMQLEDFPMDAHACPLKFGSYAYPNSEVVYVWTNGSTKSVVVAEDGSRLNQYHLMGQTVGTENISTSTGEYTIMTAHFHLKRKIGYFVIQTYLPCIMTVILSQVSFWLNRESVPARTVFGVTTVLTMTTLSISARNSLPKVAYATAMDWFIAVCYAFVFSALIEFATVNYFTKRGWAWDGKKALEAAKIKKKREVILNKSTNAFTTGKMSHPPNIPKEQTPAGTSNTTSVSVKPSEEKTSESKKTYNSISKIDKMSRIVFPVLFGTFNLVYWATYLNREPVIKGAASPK

[8] = molecular target: GABA-A receptor; alpha-5/beta-3/gamma-2 (Homo sapiens) (UniProt P18507+P28472+P31644); assay: Efficacy was measured as modulation of the current in response to GABA at hGABA alpha-5-beta-3-gamma-2 receptor expressed in Xenopus oocytes; conditions: Oocyte; how it was run: as §1

Ki [1]: 14 nM
Efficacy [2]: 64%
Ki [3]: 8.5 nM
Ki [4]: 33 nM
Efficacy [5]: 57%
Efficacy [6]: 35%
Ki [7]: 0.88 nM
Efficacy [8]: 39%
Structure (SMILES): c1ccc(-c2nnc3c4c(c(OCc5cccnn5)nn23)C2CCC4CC2)cc1
